For assay [1], the target named is Mitogen-activated protein kinase 14 (Homo sapiens, UniProt Q16539). In words: Inhibition of p38alpha phosphorylation in human TNFalpha-stimulated U937 cells treated 1 hr before by ELISA. Format: cell-based, U-937. In outline:
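U937 human leukemic monocytes were pre-treated with compound across a dose range for one hour, then stimulated with TNFα. Phospho-p38α was quantified by ELISA, and IC50 was taken from the dose-response.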
Background: In an ELISA, binding on a coated surface is turned into a signal by an enzyme label.

In assay [2] the target is T1, Dual specificity mitogen-activated protein kinase kinase 3 (Homo sapiens, UniProt P46734).
T1 sequence (P46734 whole entry): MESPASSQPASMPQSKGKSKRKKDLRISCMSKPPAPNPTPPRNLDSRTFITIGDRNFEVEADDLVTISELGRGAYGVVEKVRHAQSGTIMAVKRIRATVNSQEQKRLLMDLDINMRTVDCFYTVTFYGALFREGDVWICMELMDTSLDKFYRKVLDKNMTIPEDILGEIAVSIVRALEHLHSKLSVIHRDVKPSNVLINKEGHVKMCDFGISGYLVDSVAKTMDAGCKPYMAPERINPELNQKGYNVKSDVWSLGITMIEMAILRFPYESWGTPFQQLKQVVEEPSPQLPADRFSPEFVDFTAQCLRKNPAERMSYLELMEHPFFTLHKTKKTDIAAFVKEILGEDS
Description: Inhibition of MKK3 (unknown origin) using [gamma-33P]-ATP after 20 mins by radiometric assay.

The species named for assay [3] is Homo sapiens. In words: Selectivity ratio of IC50 for MKK3 (unknown origin) to IC50 for MKK6 (unknown origin).
The species entered for assay [4] is Homo sapiens. In words: Selectivity ratio of IC50 for MKK3 (unknown origin) to IC50 for p38alpha (unknown origin).
The species entered for assay [5] is Homo sapiens. Description: Selectivity ratio of IC50 for MKK3 (unknown origin) to IC50 for p38gamma (unknown origin).
Assay [6] is filed under the species Homo sapiens. Description: Selectivity ratio of IC50 for MKK3 (unknown origin) to IC50 for JNK1 (unknown origin).
The species named for assay [7] is Homo sapiens. Description: Selectivity ratio of IC50 for MKK3 (unknown origin) to IC50 for JNK2 (unknown origin).
The species entered for assay [8] is Homo sapiens. Description: Selectivity ratio of IC50 for MKK3 (unknown origin) to IC50 for ERK1 (unknown origin).
The species entered for assay [9] is Homo sapiens. Description: Selectivity ratio of IC50 for MKK3 (unknown origin) to IC50 for ERK2 (unknown origin).
Assay [10] is filed under the species Homo sapiens. Description: Selectivity ratio of IC50 for MKK3 (unknown origin) to IC50 for MEK1 (unknown origin).
The species entered for assay [11] is Homo sapiens. In words: Selectivity ratio of IC50 for MKK3 (unknown origin) to IC50 for MEK2 (unknown origin).
The species named for assay [12] is Homo sapiens. Description: Selectivity ratio of IC50 for MKK3 (unknown origin) to IC50 for TAK1 (unknown origin).
Assay [13] is filed under the species Homo sapiens. In words: Selectivity ratio of IC50 for MKK3 (unknown origin) to IC50 for MLK3 (unknown origin).
The species entered for assay [14] is Homo sapiens. In words: Selectivity ratio of IC50 for MKK3 (unknown origin) to IC50 for ASK1 (unknown origin).
Assay [15] deals with T1, Dual specificity mitogen-activated protein kinase kinase 3. Description: Binding affinity to MKK3 (unknown origin) by surface plasmon resonance assay. On the technique in general: In SPR one partner is held on a chip, and binding of the other changes the refractive index at the surface.
The target in assay [16] is T2, Dual specificity mitogen-activated protein kinase kinase 6 (Homo sapiens, UniProt P52564).
T2 sequence (P52564 whole entry): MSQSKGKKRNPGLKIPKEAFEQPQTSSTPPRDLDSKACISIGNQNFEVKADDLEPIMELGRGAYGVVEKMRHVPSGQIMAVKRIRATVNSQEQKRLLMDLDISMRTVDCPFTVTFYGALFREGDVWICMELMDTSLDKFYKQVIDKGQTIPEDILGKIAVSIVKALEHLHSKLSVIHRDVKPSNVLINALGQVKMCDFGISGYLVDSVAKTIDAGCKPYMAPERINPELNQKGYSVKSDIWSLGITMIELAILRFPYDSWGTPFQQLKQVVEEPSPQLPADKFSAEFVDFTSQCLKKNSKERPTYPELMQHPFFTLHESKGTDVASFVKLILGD
Description: Inhibition of MKK6 (unknown origin) using [gamma-33P]-ATP after 20 mins by radiometric assay.

Chain of Mitogen-activated protein kinase 14 (Q16539 whole entry): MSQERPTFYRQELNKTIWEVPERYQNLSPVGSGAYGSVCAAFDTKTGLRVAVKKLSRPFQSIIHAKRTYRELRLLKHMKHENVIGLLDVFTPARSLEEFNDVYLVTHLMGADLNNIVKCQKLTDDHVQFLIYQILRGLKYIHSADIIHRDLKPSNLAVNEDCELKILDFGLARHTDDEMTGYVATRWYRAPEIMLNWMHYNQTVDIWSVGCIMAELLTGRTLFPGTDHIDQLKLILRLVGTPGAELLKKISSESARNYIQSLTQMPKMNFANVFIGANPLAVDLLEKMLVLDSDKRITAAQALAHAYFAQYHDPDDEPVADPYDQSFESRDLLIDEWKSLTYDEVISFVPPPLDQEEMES

Consider `CNc1ccc(-c2ccncc2)nc1C(N)=O`, for which the IC50 in assay [1] came to 2700 nM; in assay [2] it was 4 nM. The Ratio IC50 in [3] is less than 9; in [4], more than 100; in [5], more than 100; in [6], more than 100; in assay [7] it was more than 100; in assay [8] it was more than 100. The Ratio IC50 in assay [9], in assay [10], in [11], in assay [12], in assay [13] and in [14] was more than 100 each time.
`NC(=O)c1nc(-c2ccncc2)c2ccccn12`: the IC50 in [2] is 150 nM.
Take `NC(=O)c1nc(-c2ccns2)c2ccccn12`: the IC50 in [1] is 730 nM; in assay [2] it was 4 nM. Also, the Ratio IC50 was 12 in [3]; more than 100 in assay [4]; more than 100 in [5]; more than 100 in assay [6]; more than 100 in assay [7]; more than 100 in assay [8]. Also, the Ratio IC50 is more than 100 in [9]; 86 in assay [10]; more than 100 in [11]; 23 in assay [12]; more than 100 in assay [13]; more than 100 in [14].
In the case of `NC(=O)c1nc(-c2ccncc2)ccc1N`, the half-maximal inhibitory concentration (IC50) in [2] was determined as 30 nM.
On to `NC(=O)c1nnc2ccccc2c1N`, for which the IC50 in [2] was found to be 37000 nM; in assay [16], 16000 nM. Further, in assay [15], the Kd was 2000 nM.
On to `NC(=O)c1nc(-c2ccccc2)ccc1N`, for which the midpoint of inhibition in [2], the IC50, lay at 4200 nM.

As usually defined, the IC50 is the concentration that gives 50% inhibition. Read a low IC50 as higher potency. A word on the Kd: it is the constant that tells how readily two partners part at equilibrium. A high value points to lower affinity.

(Values after ChEMBL document CHEMBL3745714, “Fragment-based drug discovery of potent and selective MKK3/6 inhibitors” (Bioorg Med Chem Lett, 2016).)
